Laboratory results as given in ChEMBL document CHEMBL4371095, “Triazole-Based Inhibitors of the Wnt/β-Catenin Signaling Pathway Improve Glucose and Lipid Metabolisms in Diet-Induced Obese Mice” (J Med Chem, 2019).
Activity calls are given as the source filed them. The rule behind the calls is not given here.

Assays:
Mus musculus [1] = species on record: Mus musculus; test: Inhibition of Wnt/beta-catenin/Axin signaling in mouse hepatocytes assessed as decrease in ACOT4 mRNA level at 5 uM by qPCR analysis; format: cell-based
Summary of the method: (§1)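 Normal mouse hepatocytes were treated with 5 μM compound, and lipogenic and gluconeogenic gene mRNA was measured by qPCR; mean ± S.D. of triplicates.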

Mus musculus [2] = test: Effect on hepatic FGF21 mRNA level in normal chow diet fed C57BL/6J mouse at 40 mg/kg, ip administered every 2 days for 11 weeks by qPCR analysis; format: ADME, organism-based; settings: in vivo
Summary of the method: (§2)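 Male mice, 8 weeks old, kept on normal chow throughout and dosed i.p. every 2 days in corn oil vehicle for 11 weeks. Body weight gain, liver/body weight ratio, and liver mRNA of the indicated genes were measured at sacrifice; mean ± SEM, n = 5 per group where stated.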

Mus musculus [3] = test: Decrease in hepatic SCD1 mRNA level in high fat diet fed C57BL/6J mouse at 40 mg/kg, ip administered every 2 days for 11 weeks by qPCR analysis; format: functional, organism-based
Summary of the method: (§3)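 Male mice, 8 weeks old, fed a 45% kcal fat diet for 6 weeks, then dosed i.p. every 2 days in corn oil vehicle for 11 weeks. Liver mRNA of the indicated genes was quantified at sacrifice; mean ± SEM, n = 5 per group.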

Mus musculus [4] = test: Decrease in hepatic SREBP1 mRNA level in high fat diet fed C57BL/6J mouse at 40 mg/kg, ip administered every 2 days for 11 weeks by qPCR analysis; format: functional, organism-based; summary of the method: as §3
[5] = Oral bioavailability in mouse at 10 mg/kg administered as single dose by LC-MS analysis; format: ADME, organism-based; settings: in vivo
Mus musculus [6] = species on record: Mus musculus; test: Inhibition of Wnt/beta-catenin/Axin signaling in mouse hepatocytes assessed as decrease in ACAA1A mRNA level at 5 uM by qPCR analysis; format: cell-based; summary of the method: as §1
HEK293 [7] = test: Inhibition of Wnt/beta-catenin/Axin signaling (unknown origin) expressed in HEK293 cells assessed as increase in Axin binding to beta-catenin after 12 hrs by immunoprecipitation method; format: cell-based; settings: Homo sapiens
Mus musculus [8] = test: Effect on hepatic ACC1 mRNA level in normal chow diet fed C57BL/6J mouse at 40 mg/kg, ip administered every 2 days for 11 weeks by qPCR analysis; format: ADME, organism-based; settings: in vivo; summary of the method: as §2
Axin-1 (Homo sapiens) = Axin-1 (Homo sapiens) (UniProt O15169); test: Binding affinity to Axin1 (unknown origin) by SPR analysis
Homo sapiens = species on record: Homo sapiens; test: Ratio of IC50 for Wnt/beta-catenin signaling (unknown origin) expressed in HEK293 cells harboring GSK3B siRNA to IC50 for Wnt/beta-catenin signaling (unknown origin) expressed in HEK293 cells harboring siRNA; format: cell-based
[9] = Toxicity in normal chow diet fed C57BL/6J mouse assessed as serum triglyceride level at 40 mg/kg, ip administered every 2 days for 11 weeks (reference value: 69 +/- 2.5 mg/dl); format: organism-based; settings: in vivo
Mus musculus [10] = test: Decrease in hepatic Glp1 mRNA level in high fat diet fed C57BL/6J mouse at 40 mg/kg, ip administered every 2 days for 11 weeks by qPCR analysis; format: functional, organism-based; summary of the method: as §3
Mus musculus [11] = species on record: Mus musculus; test: Inhibition of Wnt/beta-catenin/Axin signaling in mouse hepatocytes assessed as decrease in G6PASE mRNA level at 5 uM by qPCR analysis; format: cell-based; summary of the method: as §1
HEK293 [12] = test: Inhibition of Wnt/beta-catenin/Axin signaling (unknown origin) expressed in HEK293 cells assessed as decrease in CycD1 mRNA level after 48 hrs by qPCR analysis; format: cell-based; settings: Homo sapiens
Summary of the method: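 HEK293 cells were treated with compound for 48 h, harvested in TRIzol, and Wnt target gene mRNA was quantified by qPCR.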

HEK293 [13] = test: Inhibition of Wnt (unknown origin)/FLAG-tagged human beta-catenin S33Y mutant signaling expressed in HEK293 cells harboring TCF/LEF-responsive luciferase at 100 nM measured after 24 hrs by luciferase reporter gene assay; format: cell-based
Summary of the method: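 HEK293 cells were transfected for 16 h with TOPFlash or FOPFlash, Renilla, and pcDNA3 wild-type or S33Y β-catenin. Compound was then added for a further 24 h. Firefly/Renilla dual-luciferase ratio was the read-out.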

[14] = Toxicity in high fat diet fed C57BL/6J mouse assessed as serum alkaline phosphatase level at 40 mg/kg, ip administered every 2 days for 11 weeks (reference value: 58.3 +/- 3.8 U/L); format: organism-based; settings: in vivo
[15] = Inhibition of Wnt/beta-catenin signaling (unknown origin) expressed in HEK293 cells harboring GSK3B siRNA after 24 hrs by luciferase reporter gene assay; format: cell-based; settings: Homo sapiens, HEK293, 24 h
[16] = Toxicity in normal chow diet fed C57BL/6J mouse assessed as serum LDH level at 40 mg/kg, ip administered every 2 days for 11 weeks (reference value: 324 +/- 63.5 U/L); format: organism-based; settings: in vivo
HEK293 [17] = test: Inhibition of Wnt/beta-catenin signaling (unknown origin) expressed in CK1alpha knock down HEK293 cells harboring TCF/LEF-responsive luciferase assessed as luminescence at 20 nM measured after 24 hrs by luciferase reporter gene assay relative to control; format: cell-based; parameters: scale not given: the % may be the effect or the level left; settings: Homo sapiens
Summary of the method: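 HEK293 cells were transfected with siRNA against GSK3β, Axin or CK1α using RNAiMAX for 36 h. Cells were then treated with or without compound at 20 nM for 24 h, and TCF/LEF luciferase reporter activity was read.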

Mus musculus [18] = test: Decrease in hepatic ACAT2 mRNA level in high fat diet fed C57BL/6J mouse at 40 mg/kg, ip administered every 2 days for 11 weeks by qPCR analysis; format: functional, organism-based; summary of the method: as §3
Mus musculus [19] = test: Effect on hepatic SCD1 mRNA level in normal chow diet fed C57BL/6J mouse at 40 mg/kg, ip administered every 2 days for 11 weeks by qPCR analysis; format: ADME, organism-based; settings: in vivo; summary of the method: as §2
[20] = Toxicity in normal chow diet fed C57BL/6J mouse assessed as serum uric acid level at 40 mg/kg, ip administered every 2 days for 11 weeks (reference value: 4 +/- 0.2 mg/dl); format: organism-based; settings: in vivo
HepG2 = test: Inhibition of Wnt/beta-catenin deletion mutant signaling in human HepG2 cells at 50 nM after 24 hrs by luciferase reporter gene assay; format: cell-based
Summary of the method: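 HepG2 cells carry the CTNNB1 Δ25–140 deletion and were transfected with the TCF/LEF luciferase reporter constructs. Compound was applied and reporter luminescence measured; mean ± S.D., n = 3.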

Mus musculus [21] = test: Decrease in hepatic CycD1 mRNA level in high fat diet fed C57BL/6J mouse at 40 mg/kg, ip administered every 2 days for 11 weeks by qPCR analysis; format: functional, organism-based; summary of the method: as §3
HEK293 [22] = test: Inhibition of 25 to 50 mM LiCl activated Wnt/beta-catenin signaling (unknown origin) expressed in HEK293 cells harboring TCF/LEF-responsive luciferase at 0.1 uM preincubated with cells followed by LiCl addition and measured after 24 hrs by luciferase reporter gene assay; format: cell-based; settings: Homo sapiens
[23] = Toxicity in normal chow diet fed C57BL/6J mouse assessed as serum ALT level at 40 mg/kg, ip administered every 2 days for 11 weeks (reference value: 20 +/- 5.1 U/L); format: organism-based; settings: in vivo
HEK293 [24] = test: Growth inhibition of unstimulated HEK293 cells up to 100 uM after 72 hrs by CellTiter-Fluor assay; format: cell-based; settings: human, hek293, 72 h
Summary of the method: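 Unstimulated HEK293 cells were plated at 3.5×10^5/well and grown for 24 h, then incubated with compound for 72 h. Viability was read with CellTiter-Fluor.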

[25] = Inhibition of Wnt/beta-catenin signaling (unknown origin) expressed in HEK293 cells harboring siRNA after 24 hrs by luciferase reporter gene assay; format: cell-based; settings: Homo sapiens, HEK293, 24 h

Axin-1 (Homo sapiens), sequence (O15169 whole entry): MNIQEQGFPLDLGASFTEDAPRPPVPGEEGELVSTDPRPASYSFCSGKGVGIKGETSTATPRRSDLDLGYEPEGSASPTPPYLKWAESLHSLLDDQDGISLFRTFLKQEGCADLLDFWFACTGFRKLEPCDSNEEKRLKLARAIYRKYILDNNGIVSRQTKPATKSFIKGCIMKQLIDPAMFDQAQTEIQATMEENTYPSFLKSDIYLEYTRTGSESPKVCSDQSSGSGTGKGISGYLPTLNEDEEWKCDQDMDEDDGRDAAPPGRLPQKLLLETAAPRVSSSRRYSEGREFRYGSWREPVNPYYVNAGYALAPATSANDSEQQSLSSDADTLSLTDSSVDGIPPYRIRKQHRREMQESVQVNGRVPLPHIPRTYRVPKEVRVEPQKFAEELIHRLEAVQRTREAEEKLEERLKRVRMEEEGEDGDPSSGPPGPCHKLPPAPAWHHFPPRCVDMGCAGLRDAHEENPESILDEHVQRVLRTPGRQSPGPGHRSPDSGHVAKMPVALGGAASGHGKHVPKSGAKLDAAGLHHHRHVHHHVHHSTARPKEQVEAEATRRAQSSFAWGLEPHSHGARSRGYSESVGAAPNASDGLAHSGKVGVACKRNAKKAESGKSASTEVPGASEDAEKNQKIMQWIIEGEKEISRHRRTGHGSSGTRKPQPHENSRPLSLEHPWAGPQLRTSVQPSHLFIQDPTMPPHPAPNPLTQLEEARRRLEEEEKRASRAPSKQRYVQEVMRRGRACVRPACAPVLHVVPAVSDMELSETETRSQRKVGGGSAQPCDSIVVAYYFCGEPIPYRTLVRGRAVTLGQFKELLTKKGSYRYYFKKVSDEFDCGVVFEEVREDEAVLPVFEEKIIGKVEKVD

For `Cc1ccccc1-n1nnc(C(=O)Nc2ccc3ccccc3n2)c1C`, the inhibition (Mus musculus [1]) was “Active”, the Activity (Mus musculus [2]) was “Non-Toxic” and the Activity (Mus musculus [3]) was “Active”. For the same compound, the Activity (Mus musculus [4]) was “Active”, the bioavailability [5] was 21% and the inhibition (Mus musculus [6]) was “Active”. The inhibition (HEK293 [7]) was “Active”, the Activity (Mus musculus [8]) was “Non-Toxic” and the Activity (Axin-1 (Homo sapiens)) was “inactive”. The Ratio IC50 (Homo sapiens) was 1.7, the Activity [9] was 55 mg/dL and the Activity (Mus musculus [10]) was “Active”. For the same compound, the inhibition (Mus musculus [11]) was “Active”, the inhibition (HEK293 [12]) was “Active” and the inhibition (HEK293 [13]) was “Active”. It also gave an Activity [14] of 51 U/L, an IC50 [15] of 0.034 µM and an Activity [16] of 190 U/L. For the same compound, the Activity (HEK293 [17]) was 52%, the Activity (Mus musculus [18]) was “Active” and the Activity (Mus musculus [19]) was “Non-Toxic”. For the same compound, the Activity [20] was 3.8 mg/dL, the inhibition (HepG2) was “inactive” and the Activity (Mus musculus [21]) was “Active”. The inhibition (HEK293 [22]) was “Active”, the Activity [23] was 12.8 U/L and the “growth inhibition (GI)” value (HEK293 [24]) was “Non-Toxic”. For the same compound, the IC50 [25] was 0.02 µM.
